# In ChEMBL document CHEMBL1629439, “High-throughput identification of antibacterials against methicillin-resistant Staphylococcus aureus (MRSA) and the transglycosylase” (Bioorg Med Chem, 2010):
# Assays:
# Staphylococcus aureus [1] = assay: Antimicrobial activity against methicillin-resistant Staphylococcus aureus isolate NTUH4722 after 18 to 24 hrs by alamar blue assay; type: functional
# Procedure, shortened: (§1)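 Broth microdilution per NCCLS standard, Mueller-Hinton broth, 8-point twofold dilutions; exponentially growing cells at 5 10^5 cells/ml with compound, 18–24 h at 37 C; 20% Alamar blue added, fluorescence read; MIC90 taken as lowest concentration preventing at least 90% growth.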
# Acinetobacter baumannii = assay: Antimicrobial activity against Acinetobacter baumannii ATCC 49139 after 18 to 24 hrs by alamar blue assay; type: functional; settings: Acinetobacter baumannii, ATCC 49139; read-out: MIC
# Procedure, shortened: (§2)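 Broth microdilution per NCCLS in Mueller-Hinton broth, 8-point twofold dilutions, 384-well format. Exponential-phase cells at 5 × 10^5 cells/ml incubated with compound 18–24 h at 37 °C, then 20% Alamar blue added and fluorescence read. MIC90 taken as the lowest concentration preventing at least 90% bacterial growth.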
# Pseudomonas aeruginosa = assay: Antimicrobial activity against Pseudomonas aeruginosa ATCC 25619 after 18 to 24 hrs by alamar blue assay; type: functional; settings: Pseudomonas aeruginosa, ATCC 25619; read-out: MIC; procedure, shortened: as §2
# [2] = tested on: Mycolicibacterium smegmatis; assay: Antimicrobial activity against Mycobacterium smegmatis BCRC 11565 after 18 to 24 hrs by alamar blue assay; type: functional; settings: Mycolicibacterium smegmatis, BCRC 11565; read-out: MIC; procedure, shortened: as §2
# [3] = tested on: Stenotrophomonas maltophilia; assay: Antimicrobial activity against Stenotrophomonas maltophilia ATCC 13637 after 18 to 24 hrs by alamar blue assay; type: functional; settings: Stenotrophomonas maltophilia, ATCC 13637; read-out: MIC; procedure, shortened: as §2
# Staphylococcus aureus [4] = assay: Antimicrobial activity against oxacillin- and methicillin-resistant Staphylococcus aureus isolate Sa-OXA-R2 after 18 to 24 hrs by alamar blue assay; type: functional; procedure, shortened: as §1
# Staphylococcus aureus [5] = assay: Antimicrobial activity against Staphylococcus aureus ATCC 29213 after 18 to 24 hrs by alamar blue assay
# Bacillus subtilis = assay: Antimicrobial activity against Bacillus subtilis ATCC 23857 after 18 to 24 hrs by alamar blue assay; type: functional; procedure, shortened: as §2
# Staphylococcus aureus [6] = assay: Antimicrobial activity against methicillin-resistant Staphylococcus aureus ATCC 33592 after 18 to 24 hrs by alamar blue assay; type: functional; settings: Staphylococcus aureus, ATCC 33592; read-out: MIC; procedure, shortened: as §1
# Serratia marcescens = assay: Antimicrobial activity against Serratia marcescens ATCC 14756 after 18 to 24 hrs by alamar blue assay; type: functional; settings: Serratia marcescens, ATCC 14756; read-out: MIC; procedure, shortened: as §2
# Escherichia coli = assay: Antimicrobial activity against Escherichia coli ATCC […] after 18 to 24 hrs by alamar blue assay; type: functional; settings: Escherichia coli; read-out: MIC; procedure, shortened: as §2
Compound,MIC (Staphylococcus aureus [1]) [µg/mL],MIC (Acinetobacter baumannii) [µg/mL],MIC (Pseudomonas aeruginosa) [µg/mL],MIC [2] [µg/mL],MIC [3] [µg/mL],MIC (Staphylococcus aureus [4]) [µg/mL],MIC (Staphylococcus aureus [5]) [µg/mL],MIC (Bacillus subtilis) [µg/mL],MIC (Staphylococcus aureus [6]) [µg/mL],MIC (Serratia marcescens) [µg/mL],MIC (Escherichia coli) [µg/mL]
O=C1c2cccc3cccc(c23)C(=O)N1CCN1CCN(CCc2ccccc2)CC1,16,> 256,> 256,4,> 256,0.5,1,4,1,> 256,> 256
CC[C@@H](C)[C@H](NC(=O)Cc1c(C)c2cc3c(-c4ccc(Cl)cc4)coc3c(C)c2oc1=O)C(=O)O,2.5,> 256,> 256,1,> 256,2.5,2.5,> 64,2.5,> 256,> 256
O=C(Nc1nnc(-c2ccc(Br)cc2)o1)c1cccc(C(F)(F)F)c1,0.5,> 256,> 256,0.5,> 256,0.125,1,0.5,1,> 256,> 256
O=C(Nc1nnc(-c2cccc(Br)c2)o1)c1ccc(F)cc1,1.5,> 256,> 256,0.5,> 256,1.5,3,0.5,1.5,> 256,> 256
O=C(Nc1cc(Cl)c(Cl)c(Cl)c1)c1cc(Br)cc(Br)c1O,≤ 0.03,16,16,0.5,16,≤ 0.03,≤ 0.03,< 0.03,0.06,16,8
Cc1cccc(NS(=O)(=O)c2ccc3c(c2)NC(=O)C(C)S3)c1C (centres undefined),16,> 256,> 256,> 64,> 256,16,2,< 0.03,64,> 256,> 256
O=C(Nc1cccc(Cl)c1)c1cc(Br)cc(Br)c1O,2,16,16,0.5,16,8,2,< 0.03,2,16,8
COC(=O)c1ccccc1NC(=O)c1ccc([N+](=O)[O-])o1,4,12,128,0.5,32,2,8,0.06,0.5,32,256
O=C(Nc1nnc(-c2ccc(F)cc2)o1)c1cccc(C(F)(F)F)c1,1,> 256,> 256,0.5,> 256,4,0.5,0.5,0.5,> 256,> 256
CCc1ccccc1NS(=O)(=O)c1ccc2c(c1)NC(C)CC(=O)S2 (centres undefined),4,> 256,> 256,> 64,> 256,> 64,2,< 0.03,8,> 256,> 256
O=C(Nc1nnc(-c2ccccc2Cl)o1)c1cccc(C(F)(F)F)c1,2,> 256,> 256,0.5,> 256,0.5,1,0.5,0.5,> 256,> 256
CCCc1cc(O)nc(N2NC(C)=CC2NC(=O)c2cccs2)n1 (centres undefined),1,> 256,> 256,0.25,> 256,1,1,0.25,1,> 256,> 256
CSC[C@H](NC(=O)Cc1c(C)c2cc3c(-c4ccc(Cl)cc4)coc3c(C)c2oc1=O)C(=O)O,2.5,> 256,> 256,1,> 256,2.5,2.5,> 64,1.25,> 256,> 256
O=C(Nc1cccc(-c2nc3ncccc3o2)c1)c1ccc([N+](=O)[O-])o1,2,12,128,0.5,32,2,4,0.06,4,32,256
O=C1c2cc([N+](=O)[O-])cc3cc([N+](=O)[O-])cc(c23)C(=O)N1c1ccc(O)cc1,2.5,> 256,> 256,4,> 256,0.3,2.5,4,2.5,> 256,> 256
Cc1c(CC(=O)N[C@@H](C(=O)O)c2ccccc2)c(=O)oc2c(C)c3occ(-c4ccc(Cl)cc4)c3cc12,2.5,> 256,> 256,1,> 256,2.5,2.5,> 64,2.5,> 256,> 256
CC(C)N1C(=O)/C(=C/c2ccc([N+](=O)[O-])o2)SC1=S,2,> 256,2,1,> 256,1,0.25,< 0.03,1,> 256,16
Cc1ccc(-c2nnc(NC(=O)c3nc4ccccc4s3)o2)c(C)c1,0.25,> 256,> 256,0.5,> 256,0.25,0.5,0.5,0.5,> 256,> 256
CCCc1cc(O)nc(N2NC(C)=CC2NC(=O)c2ccccc2Cl)n1 (centres undefined),1,> 256,> 256,0.25,> 256,2,1,0.25,0.5,> 256,> 256
Cc1ccc(C)c(NS(=O)(=O)c2ccc3c(c2)NCC(C)C(=O)S3)c1 (centres undefined),32,> 256,> 256,> 64,> 256,> 64,2,< 0.03,16,> 256,> 256
O=C(Nc1ccc(Cl)cc1)c1cc(Br)cc(Br)c1O,1,16,16,0.5,16,1,1,< 0.03,4,16,8
CCOc1ccc2nc(NC(=O)c3ccc([N+](=O)[O-])o3)sc2c1,16,12,128,0.5,32,16,2,0.06,4,32,256
CCc1cc(O)nc(N2NC(C)=CC2NC(=O)c2ccccc2F)n1 (centres undefined),2,> 256,> 256,0.25,> 256,1,1,0.25,4,> 256,> 256
Cc1c(CC(=O)N2CCC(C(=O)O)CC2)c(=O)oc2c(C)c3occ(-c4ccc(F)cc4)c3cc12,2.5,> 256,> 256,1,> 256,2.5,2.5,> 64,1.25,> 256,> 256
